Consider eleven molecules from ChEMBL document CHEMBL2176891, “Structural investigation of anti-Trypanosoma cruzi 2-iminothiazolidin-4-ones allows the identification of agents with efficacy in infected mice” (J Med Chem, 2012).

The term inhibition denotes how much of the control response was suppressed. The term IC50 denotes the concentration at which inhibition is half-maximal.

The source made the active and inactive calls. The rule behind the calls is not given here. Where only a bound is given, the exact number is not on record here.

Series [1] addresses Cruzipain (Trypanosoma cruzi) (UniProt P25779). Kind of series: (§1) Inhibition of Trypanosoma cruzi recombinant cruzain using Z-FR-AMC as substrate at 20 uM preincubated for 10 mins before substrate addition.
Series [2] relates to Trypanosoma cruzi. Nature of the series: Antitrypanosomal activity against trypomastigotes of Trypanosoma cruzi Y infected in LLC-MK2 cells assessed as parasite motility after 24 hrs. Format: functional, organism-based. The settings on record: LLC-MK2, 24 h. Put shortly:
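Y strain bloodstream trypomastigotes taken from LLC-MK2 culture supernatant, 4 × 10⁵ cells/well. Five compound concentrations (DMSO), triplicate, 24 h at 37 °C, 5% CO₂. Viable parasites judged by motility in a Neubauer chamber. Inhibition calculated relative to untreated culture; IC50 by nonlinear regression.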

Series [3] is described as follows: Solubility of the compound in 0.1 M sodium acetate pH 5.5. It is filed as physicochemical. The settings on record: buffer.
Series [4] in a line: Cytotoxicity against BALB/c mouse splenocytes assessed as highest nontoxic concentration by measuring [3H]-thymidine incorporation after 24 hrs by beta-radiation counting. It is filed as cell-based, Splenocyte. The settings on record: for MNTC at 24 h: mouse, splenocytes, read-out: Activity; for highest nontoxic concentration: Mus musculus, Splenocyte, read-out: IC50. The gist of the method:
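BALB/c splenocytes, 5 × 10⁶ cells/well in RPMI-1640 with 10% FBS. Compound in DMSO at 1.0, 10 and 100 μg/mL or more, triplicate; untreated and saponin controls. 24 h at 37 °C, 5% CO₂. 1.0 μCi ³H-thymidine added, incorporation read by β-counting as % of untreated. Highest nontoxic concentration estimated.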
Background: Dividing cells build labelled thymidine or BrdU into new DNA.

Series [5] deals with T1, Cruzipain (Trypanosoma cruzi, UniProt P25779). Nature of the series: Inhibition of Trypanosoma cruzi recombinant cruzain using Z-FR-AMC as substrate preincubated for 10 mins before substrate addition. The gist of the method:
(§2)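 Recombinant cruzain preincubated 10 min at room temperature with compound (DMSO) in phosphate buffer containing EDTA, 100 mM NaCl and DTT. Z-FR-AMC then added; final 0.5 nM enzyme and 2 μM substrate. Fluorescence read at 1, 5 and 10 min; % inhibition versus no-inhibitor control. Single-point values are triplicate means; IC50 by nonlinear regression from multiple concentrations. Some runs used 0.01% Triton X-100.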

The test system of series [6] is Trypanosoma cruzi. Nature of the series: Antitrypanosomal activity against epimastigotes of Trypanosoma cruzi Y in axenic culture assessed as parasite motility after 11 days. The following applies: 264 h.
In series [7] the target is T2, Procathepsin L (Homo sapiens, UniProt P07711). Kind of series: Inhibition of recombinant cathepsin L using ZFR-pNA as substrate at 100 uM preincubated for 45 mins. The gist of the method:
(§3)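 Recombinant cathepsin L or S activated with 1 mM DTT in 0.1 M acetate pH 5.5. Preincubated 45 min at room temperature with compound in phosphate buffer with 0.1% BSA, 1 mM EDTA and 0.001% Tween. Z-FR-pNA added, reaction 5 min; final 30 nM enzyme and 5.0 μM substrate. Triplicate runs; IC50 from at least seven concentrations.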
Target sequence in this assay (P07711 114-333 limits assumed): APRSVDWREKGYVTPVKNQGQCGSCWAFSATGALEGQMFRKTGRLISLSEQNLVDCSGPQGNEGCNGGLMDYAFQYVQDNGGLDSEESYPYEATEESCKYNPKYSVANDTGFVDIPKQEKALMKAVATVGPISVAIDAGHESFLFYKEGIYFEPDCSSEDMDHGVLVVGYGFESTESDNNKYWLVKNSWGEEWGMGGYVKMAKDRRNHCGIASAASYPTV

Series [8] in a line: Antiproliferative activity against concanavalin A-stimulated BALB/c mouse splenocytes after 72 hrs by AlamarBlue assay. It is filed as cell-based. The following applies: Splenocyte. The gist of the method: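 Splenocytes from BALB/c mice at 5 × 10⁶ cells/well in RPMI-1640 with 10% FBS, stimulated with 2.0 μg/mL concanavalin A. Compounds in DMSO, six concentrations in triplicate. Controls: con A alone, no con A, and con A plus 0.01 μg/mL cyclosporin A. 72 h at 37 °C, 5% CO₂. AlamarBlue for 1 h, fluorescence ex 530/em 590 nm. IC50 by nonlinear regression.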
In general terms: Resazurin is reduced to fluorescent resorufin, in cell work by metabolically active cells.

Series [9] addresses T2, Procathepsin L. Kind of series: Inhibition of recombinant cathepsin L using ZFR-pNA as substrate preincubated for 45 mins. Put shortly:
as §3
Target sequence in this assay (P07711 whole entry): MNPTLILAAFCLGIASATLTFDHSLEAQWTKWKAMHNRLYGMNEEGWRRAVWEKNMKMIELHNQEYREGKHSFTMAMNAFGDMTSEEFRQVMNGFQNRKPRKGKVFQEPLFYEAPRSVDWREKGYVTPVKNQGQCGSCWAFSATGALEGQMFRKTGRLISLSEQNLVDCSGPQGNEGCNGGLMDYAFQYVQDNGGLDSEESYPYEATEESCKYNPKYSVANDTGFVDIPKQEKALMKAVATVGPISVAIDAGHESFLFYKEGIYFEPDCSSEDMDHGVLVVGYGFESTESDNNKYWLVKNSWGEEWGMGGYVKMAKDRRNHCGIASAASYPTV

Series [10] in a line: Selectivity index, ratio of IC50 for concanavalin A-stimulated BALB/c mouse splenocytes to IC50 for trypomastigotes of Trypanosoma cruzi Y infected in mouse peritoneal macrophages. The gist of the method:
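Ratio of splenocyte IC50 to IC50 against intracellular parasites in Y strain-infected peritoneal macrophages (4-day assay).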

Another series addresses Cathepsin S (Homo sapiens, UniProt P25774). Nature of the series: Inhibition of recombinant cathepsin S using ZFR-pNA as substrate preincubated for 45 mins. Put shortly:
as §3

The subject of series [11] is Trypanosoma cruzi. Kind of series: Antitrypanosomal activity against trypomastigotes of Trypanosoma cruzi Y infected in mouse peritoneal macrophages assessed as reduction of intracellular parasite level after 4 days. Format: functional, organism-based. The settings on record: 96 h. The gist of the method:
(§4)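 Peritoneal exudate macrophages, 2 × 10⁵/well on coverslips, infected with Y strain trypomastigotes at 10 parasites per macrophage for 2 h, then washed. Compound in DMSO added for 6 h, medium replaced, culture continued 4 days. After methanol fixation and Giemsa staining, 100 cells per slide counted for % infected macrophages and amastigotes per cell. IC50 based on % infected cells versus untreated.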

The target in series [12] is T1, Cruzipain. Described as §1.
The target in series [13] is Cruzipain (Trypanosoma cruzi) (UniProt P25779). Nature of the series: Inhibition of Trypanosoma cruzi recombinant cruzain using Z-FR-AMC as substrate at 20 uM preincubated for 10 mins before substrate addition in presence of 0.01% of Triton X-100. The gist of the method: as §2
Series [14] has as its system Mus musculus. Kind of series: Toxicity in BALB/c mouse assessed as mortality at 250 umol/kg, po qd for 5 days. Format: organism-based. The settings on record: in vivo, 120 h. The gist of the method: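 Female BALB/c mice, 6–8 weeks old, were infected i.p. with 10⁴ Y strain bloodstream trypomastigotes in saline and randomly grouped, six per group. From day 5 postinfection, drug was given orally by gavage at 250 μmol/kg once daily for five consecutive days. Blood parasites were counted by hemocytometer, and survival was followed for one month. Untreated and benznidazole-treated infected mice served as controls.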

Series [15] deals with Trypanosoma cruzi. Nature of the series: Antitrypanosomal activity against epimastigotes of Trypanosoma cruzi Y assessed as reduction of proteolytic activity using gelatin as substrate after 48 hrs by zymography assays.
Series [16] relates to Trypanosoma cruzi. Nature of the series: Induction of ultrastructural alteration of trypomastigotes of Trypanosoma cruzi Y at 3.9 uM by scanning electron microscopy. Format: functional, organism-based. Put shortly:
(§5)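 Y strain bloodstream trypomastigotes and infected macrophages exposed to 3.9 μM compound, then examined by transmission and scanning electron microscopy.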

Series [17] deals with Trypanosoma cruzi. Nature of the series: Inhibition of trypomastigotes of Trypanosoma cruzi Y invasion to mouse peritoneal macrophages at 50 uM […]. Format: functional, organism-based.
Series [18] has as its system Trypanosoma cruzi. Kind of series: Antitrypanosomal activity against trypomastigotes of Trypanosoma cruzi Y infected in BALB/c mouse assessed as reduction of blood parasite level at 250 umol/kg, po qd for 5 days. Format: functional. Also on record: scale not given: the % may be the effect or the level left. The gist of the method:
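Female BALB/c mice, 6–8 weeks old, infected ip with 10⁴ Y strain bloodstream trypomastigotes in saline; six mice per group. From day 5 postinfection, 250 μmol/kg given orally by gavage once daily for 5 days. Fresh-blood parasitemia counted in a hemocytometer. Reduction = (vehicle − treated)/vehicle × 100, using day 5 of treatment; two independent experiments.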

Series [19] has as its system Trypanosoma cruzi. Kind of series: Antitrypanosomal activity against trypomastigotes of Trypanosoma cruzi Y infected in mouse peritoneal macrophages assessed as reduction of intracellular parasite level at 10 uM after 4 days. It is filed as functional, organism-based. The gist of the method: as §4
For series [20], the system named is Trypanosoma cruzi. Nature of the series: Induction of ultrastructural alteration of trypomastigotes of Trypanosoma cruzi Y at 3.9 uM by transmission electron microscopy. Format: functional, organism-based. Put shortly: as §5
The subject of series [21] is Mus musculus. Nature of the series: Toxicity in BALB/c mouse assessed as reduction in body weight at 250 umol/kg, po qd for 5 days. Format: organism-based. The settings on record: in vivo, 120 h.
Series [22] has as its system Trypanosoma cruzi. Nature of the series: Antitrypanosomal activity against Trypanosoma cruzi. Format: functional, organism-based.
Series [23] concerns the target Cruzipain (Trypanosoma cruzi) (UniProt P25779). Kind of series: Inhibition of Trypanosoma cruzi recombinant cruzain using Z-FR-AMC as substrate at 100 uM preincubated for 10 mins before substrate addition. Put shortly: as §2

T1 sequence (P25779 whole entry): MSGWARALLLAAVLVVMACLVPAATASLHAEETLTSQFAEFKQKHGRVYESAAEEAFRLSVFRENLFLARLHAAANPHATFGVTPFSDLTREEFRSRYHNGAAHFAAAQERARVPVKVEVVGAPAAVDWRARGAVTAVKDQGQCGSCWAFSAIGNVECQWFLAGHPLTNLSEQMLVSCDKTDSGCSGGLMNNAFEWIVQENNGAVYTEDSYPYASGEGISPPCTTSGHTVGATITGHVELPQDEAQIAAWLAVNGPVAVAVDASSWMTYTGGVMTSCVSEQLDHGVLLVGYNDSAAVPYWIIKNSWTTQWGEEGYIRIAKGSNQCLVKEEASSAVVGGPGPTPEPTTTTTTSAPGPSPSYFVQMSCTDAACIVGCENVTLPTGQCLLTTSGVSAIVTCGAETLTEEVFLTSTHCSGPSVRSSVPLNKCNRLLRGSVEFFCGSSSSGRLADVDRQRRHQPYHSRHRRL
Chain of Cruzipain (Trypanosoma cruzi) (P25779 123-467 limits assumed): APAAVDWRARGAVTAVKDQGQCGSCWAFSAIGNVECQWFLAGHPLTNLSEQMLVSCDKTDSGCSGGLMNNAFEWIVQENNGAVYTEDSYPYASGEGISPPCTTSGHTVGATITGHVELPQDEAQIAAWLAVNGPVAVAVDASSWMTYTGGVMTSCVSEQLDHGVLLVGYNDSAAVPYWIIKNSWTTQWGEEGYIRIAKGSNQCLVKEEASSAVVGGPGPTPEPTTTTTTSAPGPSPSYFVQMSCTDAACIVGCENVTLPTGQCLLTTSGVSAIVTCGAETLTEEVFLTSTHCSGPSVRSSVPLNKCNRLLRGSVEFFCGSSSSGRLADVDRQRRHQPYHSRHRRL
Chain of Cathepsin S (P25774 whole entry): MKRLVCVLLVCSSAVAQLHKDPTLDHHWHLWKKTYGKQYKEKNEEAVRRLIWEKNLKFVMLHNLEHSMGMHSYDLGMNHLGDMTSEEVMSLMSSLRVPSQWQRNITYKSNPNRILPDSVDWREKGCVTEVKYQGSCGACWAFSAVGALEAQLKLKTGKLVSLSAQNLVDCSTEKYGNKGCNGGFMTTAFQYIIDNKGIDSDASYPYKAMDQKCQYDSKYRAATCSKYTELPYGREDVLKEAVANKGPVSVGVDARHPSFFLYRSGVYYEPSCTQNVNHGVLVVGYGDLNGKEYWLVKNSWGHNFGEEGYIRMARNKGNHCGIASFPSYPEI

Take `C/C(COc1ccccc1)=N\N=C1\SC(c2ccccc2)C(=O)N1c1ccccc1` (racemic): the inhibition was 43% in [1] and 15% at Procathepsin L [7]. Moreover, the concentration for half-maximal inhibition (IC50) with Trypanosoma cruzi [2] is 11.1 µM; at Cruzipain [5], “ND(Insoluble)”; in the series with Trypanosoma cruzi [6], 15.6 µM. Moreover, the solubility entry in [3] was “Insoluble”. The MNTC at 24 h in [4] was > 100 µg/mL.

Regarding `C/C(COc1ccccc1)=N\N=C1/NC(=O)CS1`, the inhibition in [1] was 0%; at Procathepsin L [7] it was 1%. Also, the IC50 was 19 µM in the series on Trypanosoma cruzi [2]; 98 µM in series [8]; > 100 µM at Procathepsin L [9]; > 100 µM at Cathepsin S; 23.2 µM in the series on Trypanosoma cruzi [6]; 19.5 µM with Trypanosoma cruzi [11]. In addition, the highest nontoxic concentration in series [4] is > 200 µM. For the same molecule, the MNTC at 24 h in series [4] is > 100 µg/mL. In [10], the “Ratio IC50” value is on record as 10.

`C/C(COc1ccccc1)=N\Nc1nc(-c2ccccc2)cs1`: in series [1], the inhibition result is “inactive”. In addition, the IC50 at Cruzipain [12] is > 20 µM; in the series with Trypanosoma cruzi [2], 19.6 µM. Besides, the MNTC at 24 h in series [4] amounted to 50 µg/mL.

With `C/C(COc1ccccc1)=N\N=C1\SC(c2ccccc2)C(=S)N1c1ccccc1` (racemic), the inhibition in [1] came to 72%; in series [13], 79%; on Procathepsin L [7], 89%. The IC50 with Trypanosoma cruzi [2] was determined as 11.2 µM; at Procathepsin L [9] it was 10.8 µM; on Cruzipain [5] (read-out: IC50) it was 7 µM; with Trypanosoma cruzi [6] it was 4.2 µM. Moreover, in series [4], the MNTC at 24 h was found to be 100 µg/mL.

Consider `C/C(COc1ccccc1)=N\N=C1\SC(C(C)C)C(=O)N1c1ccccc1` (racemic), for which the Activity result in the series on Mus musculus [14] is “Non-toxic”; with Trypanosoma cruzi [15] it was “Dose-dependent effect”; in the series with Trypanosoma cruzi [18] it was 89.6%; in the series with Mus musculus [21], “Non-toxic”. Besides, the inhibition worked out at 78% in series [1], 81% in series [13] and 10% on Procathepsin L [7]. Also, the outcome in the series with Trypanosoma cruzi [16], in the series with Trypanosoma cruzi [19] and with Trypanosoma cruzi [20] was Active. Also, in the series on Trypanosoma cruzi [17], the inhibition entry was “Active”. Also, the IC50 in the series on Trypanosoma cruzi [2] is 6.1 µM; in series [8], > 262 µM; at Procathepsin L [9] it was > 100 µM; at Cruzipain [5] (read-out: IC50), 6.6 µM; at Cathepsin S, > 100 µM; in the series on Trypanosoma cruzi [6] it was 4.9 µM. Besides, in the series with Trypanosoma cruzi [11], the half-maximal inhibitory concentration (IC50) was determined as 10.1 µM. Further, the highest nontoxic concentration in series [4] was > 262 µM. Moreover, the MNTC at 24 h in [4] is > 100 µg/mL. Moreover, the “Ratio IC50” value in series [10] is on record as 25.

Turning to `O=C(Cn1ccnc1[N+](=O)[O-])NCc1ccccc1` [BENZNIDAZOLE], the Activity in the series with Trypanosoma cruzi [18] is on record as >99%. Also, the IC50 turned out to be 6.2 µM in the series with Trypanosoma cruzi [2], 6.6 µM in the series with Trypanosoma cruzi [6] and 13.9 µM in the series on Trypanosoma cruzi [11]. In the series with Trypanosoma cruzi [19], the outcome was Active.

For the molecule `Cc1ccc(SC/C=N/N=C2\NC(=O)C(C)S2)cc1` (stereo not given), the IC50 in the series with Trypanosoma cruzi [22] was determined as 80.4 µM.

Regarding `C/C(COc1ccccc1)=N\N=C1/NC(=O)C(c2ccccc2)S1` (racemic), the inhibition in series [1] and in series [23] was 63% each time. Moreover, the IC50 with Trypanosoma cruzi [2] is 18.7 µM; with Trypanosoma cruzi [6], 34.8 µM. Moreover, the solubility entry in series [3] is on record as “Insoluble”. For the same molecule, the MNTC at 24 h in series [4] stood at 25 µg/mL.

For `C/C(COc1ccccc1)=N\Nc1nc(-c2ccncc2)cs1`, the inhibition entry in the series on Trypanosoma cruzi [17] is “inactive”. The IC50 with Trypanosoma cruzi [2] came to 3.9 µM; in the series with Trypanosoma cruzi [6] it was 4 µM. The outcome with Trypanosoma cruzi [19] was inactive. Moreover, the inhibition in series [23] is 13.3%. Further, the MNTC at 24 h in [4] turned out to be 100 µg/mL.

Consider `CCC1S/C(=N/N=C(\C)COc2ccccc2)N(c2ccccc2)C1=O` (racemic), for which the inhibition is 66% in [1], 64% in [13] and 4% at Procathepsin L [7]. The concentration for half-maximal inhibition (IC50) was 5.8 µM with Trypanosoma cruzi [2]; > 100 µM at Procathepsin L [9]; 9.5 µM on Cruzipain [5] (read-out: IC50); > 100 µM on Cathepsin S; 11.1 µM in the series on Trypanosoma cruzi [6]. In addition, the outcome with Trypanosoma cruzi [19] was Active. For the same molecule, the MNTC at 24 h in series [4] turned out to be 100 µg/mL.

As for `C/C(COc1ccccc1)=N\N=C1\SC(c2ccccc2)C(=O)N1C` (racemic), in series [1], the inhibition worked out at 27%. Further, the values for the IC50 with Trypanosoma cruzi [2], on Cruzipain [5] and in the series on Trypanosoma cruzi [6] were 18 µM, “ND(Insoluble)” and 12 µM, respectively. The solubility result in series [3] was “Insoluble”. In addition, the MNTC at 24 h in series [4] was > 100 µg/mL.
